ChEMBL document CHEMBL1123783, “Synthesis and anticonvulsant activity of analogues of 4-amino-N-(1-phenylethyl)benzamide” (J Med Chem, 1987)

How the values were obtained:
Mus musculus [1] = test: Compound was evaluated for anticonvulsant activity against subcutaneous pentylenetetrazole-induced convulsions after 4 hr; C is inactive at 300 mg/kg.; type: functional, organism-based; design: dose 300 mg/kg
In short: (§1)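 Male Carworth Farms number-one mice were dosed ip in 30% PEG 400, at 30, 100 or 300 mg/kg (sometimes 600 mg/kg). Pentylenetetrazole, 85 mg/kg as a 0.5% solution, was injected subcutaneously in the posterior midline. Protection meant no episode of clonic spasms lasting at least 5 s during a 30-min observation period.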

Mus musculus [2] = test: Compound was evaluated for toxicity by rotarod assay method after 30 minutes; C is inactive at 300 mg/kg.; type: organism-based; design: dose 300 mg/kg; conditions: in vivo, 0.5 h
In short: (§2)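 Male Carworth Farms number-one mice received test compound intraperitoneally in 30% polyethylene glycol 400 at 30, 100 and 300 mg/kg, with 600 mg/kg in some cases. Neurological deficit was read at 30 min or 4 h after dosing on a 1-in.-diameter knurled plastic rod turning at 6 rpm. Toxicity was scored as failure to stay on the rod for 1 min.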

Mus musculus [3] = test: Compound was evaluated for anticonvulsant activity against maximal electric shock (MES) induced convulsions after 30 minutes;C is inactive at 300 mg/kg.; type: functional, organism-based; design: dose 300 mg/kg
Mus musculus [4] = test: Compound was evaluated for anticonvulsant activity against subcutaneous pentylenetetrazole-induced convulsions after 30 minutes;C is inactive at 300 mg/kg.; type: functional, organism-based; design: dose 300 mg/kg; in short: as §1
Mus musculus [5] = test: Compound was evaluated for anticonvulsant activity against maximal electric shock (MES) induced convulsions after 4 hr; C is inactive at 300 mg/kg.; type: functional, organism-based; design: dose 300 mg/kg
Mus musculus [6] = test: Compound was evaluated for toxicity by rotarod assay method after 4 hr; C is inactive at 300 mg/kg.; type: organism-based; design: dose 300 mg/kg; conditions: in vivo; in short: as §2
Mus musculus [7] = test: Compound was evaluated for toxicity by rotarod assay method after 4 hr at a dose of 100 mg/kg; type: organism-based; design: dose 100 mg/kg; conditions: in vivo; in short: as §2
Mus musculus [8] = test: Compound was evaluated for toxicity by rotarod assay method after 30 minutes at a dose of 100 mg/kg; type: organism-based; design: dose 100 mg/kg; conditions: in vivo, 0.5 h; in short: as §2
Mus musculus [9] = test: Compound was evaluated for anticonvulsant activity against maximal electric shock (MES) induced convulsions after 4 hr at a dose of 100 mg/kg; type: functional
Mus musculus [10] = species: Mus musculus; test: Compound was evaluated for anticonvulsant activity against maximal electric shock induced seizures; type: functional
In short: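 Male Carworth Farms number-one mice received the compound ip in 30% polyethylene glycol 400 before maximal electroshock testing, at several dose levels. The median effective dose (ED50) was obtained by the graphical method.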

Mus musculus [11] = test: Compound was evaluated for anticonvulsant activity against subcutaneous pentylenetetrazole-induced convulsions after 4 hr; D indicates no activity at 100 mg/kg; type: functional, organism-based; design: dose 100 mg/kg; in short: as §1
[12] = Compound was evaluated for anticonvulsant activity by rotarod procedure; type: ADME, organism-based; conditions: mouse, in vivo
In short: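 Male Carworth Farms mice were dosed ip in 30% PEG 400 and then placed on a knurled plastic rod 1 in. in diameter, rotating at 6 rpm. Neurotoxicity was failure to stay on the rod for 1 min. TD50 was derived graphically.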

[13] = Protective index is the ratio of TD50 to ED50; type: ADME; conditions: for selectivity ratio: read-out: Protective index
In short: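 Protective index was calculated as rotorod TD50 divided by anti-MES ED50. Both were graphical median doses from ip dosing in 30% PEG 400 in male Carworth Farms mice.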

Mus musculus [14] = test: Compound was evaluated for anticonvulsant activity against subcutaneous pentylenetetrazole-induced convulsions after 30 minutes; D indicates no activity at 100 mg/kg; type: functional, organism-based; design: dose 100 mg/kg; in short: as §1
Mus musculus [15] = test: Compound was evaluated for anticonvulsant activity against maximal electric shock (MES) induced convulsions after 30 minutes at a dose of 30 mg/kg; type: functional
Mus musculus [16] = test: Compound was evaluated for anticonvulsant activity against maximal electric shock (MES) induced convulsions after 4 hr at a dose of 300 mg/kg; type: functional
Mus musculus [17] = test: Compound was evaluated for anticonvulsant activity against subcutaneous pentylenetetrazole-induced convulsions after 30 minutes at a dose of 300 mg/kg; type: functional; in short: as §1
Mus musculus [18] = test: Compound was evaluated for toxicity by rotarod assay method after 30 minutes at a dose of 300 mg/kg; type: organism-based; design: dose 300 mg/kg; conditions: in vivo, 0.5 h; in short: as §2
Mus musculus [19] = test: Compound was evaluated for anticonvulsant activity against subcutaneous pentylenetetrazole-induced convulsions; type: functional; conditions: sc; in short: as §1
Mus musculus [20] = test: Compound was evaluated for anticonvulsant activity against maximal electric shock (MES) induced convulsions after 30 minutes at a dose of 100 mg/kg; type: functional
Mus musculus [21] = test: Compound was evaluated for anticonvulsant activity against subcutaneous pentylenetetrazole-induced convulsions after 4 hr; C indicates no activity at 300 mg/kg.; type: functional, organism-based; design: dose 300 mg/kg; in short: as §1
Mus musculus [22] = test: Compound was evaluated for toxicity by rotarod assay method after 4 hr; C indicates no activity at 300 mg/kg.; type: organism-based; design: dose 300 mg/kg; conditions: in vivo; in short: as §2
Mus musculus [23] = test: Compound was evaluated for anticonvulsant activity against subcutaneous pentylenetetrazole-induced convulsions after 4 hr at a dose of 300 mg/kg; type: functional; in short: as §1
Mus musculus [24] = test: Compound was evaluated for toxicity by rotarod assay method after 4 hr at a dose of 300 mg/kg; type: organism-based; design: dose 300 mg/kg; conditions: in vivo; in short: as §2
Mus musculus [25] = test: Compound was evaluated for toxicity by rotarod assay method after 30 minutes; C indicates no activity at 300 mg/kg.; type: organism-based; design: dose 300 mg/kg; conditions: in vivo, 0.5 h; in short: as §2
Mus musculus [26] = test: Compound was evaluated for anticonvulsant activity against subcutaneous pentylenetetrazole-induced convulsions after 30 minutes;C indicates no activity at 300 mg/kg.; type: functional, organism-based; design: dose 300 mg/kg; in short: as §1
Mus musculus [27] = test: Compound was evaluated for anticonvulsant activity against maximal electric shock (MES) induced convulsions after 30 minutes at a dose of 300 mg/kg; type: functional
Mus musculus [28] = test: Compound was evaluated for anticonvulsant activity against subcutaneous pentylenetetrazole-induced convulsions after 30 minutes; C indicates no activity at 300 mg/kg.; type: functional, organism-based; design: dose 300 mg/kg; in short: as §1
Mus musculus [29] = test: Compound was evaluated for anticonvulsant activity against maximal electric shock (MES) induced convulsions after 4 hr; C indicates no activity at 300 mg/kg.; type: functional, organism-based; design: dose 300 mg/kg

Row | SMILES | Activity (Mus musculus [1]) | Toxicity (Mus musculus [2]) | Activity (Mus musculus [3]) | Activity (Mus musculus [4]) | Activity (Mus musculus [5]) | Toxicity (Mus musculus [6]) | Toxicity (Mus musculus [8]) | Activity (Mus musculus [9]) | ED50 (Mus musculus [10]) [mg/kg] | TD50 [12] [mg/kg] | selectivity ratio [13] | Activity (Mus musculus [17]) | ED50 (Mus musculus [19]) [mg/kg] | Activity (Mus musculus [20]) | Activity (Mus musculus [21]) | Toxicity (Mus musculus [22]) | other results
1 | CC(=O)Nc1ccc(C(=O)NC(C)c2ccccc2)cc1 (centres undefined) | No activity at 300 mg/kg | No activity at 300 mg/kg | No activity at 300 mg/kg | No activity at 300 mg/kg | No activity at 300 mg/kg | No activity at 300 mg/kg |  |  |  |  |  |  |  |  |  |  | 
2 | CNCc1ccc(C(=O)NC(C)c2ccccc2)cc1 (centres undefined) |  |  |  |  |  |  | 3 | 3 | 13.5 | 22.4 | 1.66 |  |  |  |  |  | Toxicity (Mus musculus [7]): 3; Activity (Mus musculus [11]): No activity at 100 mg/kg; Activity (Mus musculus [14]): No activity at 100 mg/kg; Activity (Mus musculus [15]): 4
3 | Cc1ccc(C(C)NC(=O)c2ccc(N)cc2)cc1 (centres undefined) | No activity at 300 mg/kg | No activity at 300 mg/kg | No activity at 300 mg/kg | No activity at 300 mg/kg | No activity at 300 mg/kg | No activity at 300 mg/kg |  |  |  |  |  |  |  |  |  |  | 
4 | CCCCC(NC(=O)c1ccc(N)cc1)c1ccccc1 (centres undefined) |  |  |  |  |  |  |  |  | 73.7 | 332 |  | 2 | 161 | 3 | No activity at 300 mg/kg | No activity at 300 mg/kg | Activity (Mus musculus [16]): 2; Toxicity (Mus musculus [18]): 2; Protective index [13]: 2.06
5 | CCC(NC(=O)c1ccc(N)cc1)c1ccccc1 (centres undefined) |  |  |  |  |  |  | 3 | 3 | 54.3 | 95.4 | 1.76 | 2 | 54.1 | 3 |  |  | Activity (Mus musculus [23]): 2; Toxicity (Mus musculus [24]): 2
6 | CC(NC(=O)c1ccc(N)cc1)c1ccc(F)cc1 (centres undefined) |  |  |  |  |  |  |  | 3 |  |  |  |  |  |  | No activity at 300 mg/kg |  | Toxicity (Mus musculus [24]): 2; Toxicity (Mus musculus [25]): No activity at 300 mg/kg; Activity (Mus musculus [26]): No activity at 300 mg/kg; Activity (Mus musculus [27]): 2
7 | CN(C)c1ccc(C(=O)Nc2ccccc2)cc1 | No activity at 300 mg/kg | No activity at 300 mg/kg | No activity at 300 mg/kg | No activity at 300 mg/kg | No activity at 300 mg/kg | No activity at 300 mg/kg |  |  |  |  |  |  |  |  |  |  | 
8 | CC(NCc1ccc(N)cc1)c1ccccc1 (centres undefined) |  |  |  |  |  |  | 3 |  | 11.1 | 15.5 | 1.4 |  |  |  | No activity at 300 mg/kg | No activity at 300 mg/kg | Activity (Mus musculus [28]): No activity at 300 mg/kg; Activity (Mus musculus [15]): 4; Activity (Mus musculus [29]): No activity at 300 mg/kg
9 | CC(NC(=O)c1ccccc1)c1ccc(N)cc1 (centres undefined) |  |  |  |  |  |  |  |  | 68.2 | 190 | 2.79 | 2 | 126 | 3 | No activity at 300 mg/kg | No activity at 300 mg/kg | Activity (Mus musculus [16]): 2; Toxicity (Mus musculus [18]): 2; Protective index [13]: 1.51
10 | CNc1ccc(C(=O)NCc2ccccc2)cc1 | No activity at 300 mg/kg | No activity at 300 mg/kg | No activity at 300 mg/kg | No activity at 300 mg/kg | No activity at 300 mg/kg | No activity at 300 mg/kg |  |  |  |  |  |  |  |  |  |  | 
